# Test results taken from the RNAGym collection of RNA variant scans (doi:10.1126/science.aae0568).
# Fewer inactive variants are shown than the library holds.
# B1: tRNA (parent)
# chain: GUUCCGUUGGCGUAAUGGUAACGCGUCUCCCUCCUAAGGAGAAGACUGCGGGUUCGAGUCCCGUACGGAACG
# Variants of: B1
# Assay: yeast fitness relative to wild type (ratio to wild type); higher = fitter; tRNA-Arg(CCU), competitive growth, 37 C, YPD
# Procedure, shortened: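 For this measurement, the tRNA-Arg(CCU) gene was varied by chemical synthesis at a 3% per-site mutation rate across 69 sites, and each variant was placed at the native genomic locus in Saccharomyces cerevisiae. The pooled strains went through a 24-hour competition in YPD at 37°C in six parallel replicates, with amplicons from start and end populations read by 100-nucleotide paired-end sequencing. Darwinian fitness relative to wild type followed from the change in each genotype's frequency. Genotypes needed ≥ 100 starting reads, and estimates < 0.5 were set to 0.5.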
row,Variant,yeast fitness
1,C5U U8C C11G A15U C49U G51A G63A,≤ 0.5
2,C5U U8C C31G C33G C34U G68A,≤ 0.5
3,C5U U8C G17C C31A G68A,≤ 0.5
4,C5U U8G,0.64
5,C5U U13A A15G G50C A57G,0.536
6,C5U U13A A43G A45G C62G,≤ 0.5
7,C5U U13A A57U,0.573
8,C5U U13A A70U,0.737
9,C5U U13A C22U C30A A37G G41C C46G,≤ 0.5
10,C5U U13A C27G,0.557
11,C5U U13A C29G C31A,0.593
12,C5U U13A C29G C31A C61U,≤ 0.5
13,C5U U13A C29G C31G,≤ 0.5
14,C5U U13A C62A,0.546
15,C5U U13A G18C C30G A37U C46U,≤ 0.5
16,C5U U13A G58C,0.63
17,C5U U13C A15C,≤ 0.5
18,C5U U13C A20C A36G G52C,≤ 0.5
19,C5U U13C A20U A37C G44C,≤ 0.5
20,C5U U13C C24G U26C A36C C55G A57U C62U,≤ 0.5
21,C5U U13C C24G U26C A37G U54G,≤ 0.5
22,C5U U13C C30U A40G C55A G63C A65C,≤ 0.5
23,C5U U13C G39C A45G,≤ 0.5
24,C5U U13C U19A A21U C24A U54C,≤ 0.5

row,Variant,yeast fitness
1,C5U U13C U19A A21U C24A U54C U59C C66G,≤ 0.5
2,C5U U13C U26A,0.722
3,C5U U13G,1.02
4,C5U U13G A15C,0.509
5,C5U U13G A15U,≤ 0.5
6,C5U U13G A57C,0.755
7,C5U U13G C22A C29U C31A U59A C62U,≤ 0.5
8,C5U U13G C27U C29A A36U A40C G52C,≤ 0.5
9,C5U U13G C33A A37C C61U,≤ 0.5
10,C5U U13G C33A A37C G52C,≤ 0.5
11,C5U U13G C55U G67C,≤ 0.5
12,C5U U13G G44A A57U,0.642
13,C5U U16A,0.882
14,C5U U16A A42U,0.666
15,C5U U16A C34A,≤ 0.5
16,C5U U16A C34A G63A,≤ 0.5
17,C5U U16A C46A,1.07
18,C5U U16A C46A G68A,0.625
19,C5U U16A G23A C49U,≤ 0.5
20,C5U U16A G38A A42G,≤ 0.5
21,C5U U16C A20G A40G A43G G67C,≤ 0.5
22,C5U U16C A20G C29A,≤ 0.5
23,C5U U16C A36G,0.73
24,C5U U16C A40G A43G G67C,≤ 0.5

row,Variant,yeast fitness
1,C5U U16C A69C,0.671
2,C5U U16C C22G C29G,≤ 0.5
3,C5U U16C C24U A42C A57U,≤ 0.5
4,C5U U16C C29A,0.522
5,C5U U16C C30A C31U,≤ 0.5
6,C5U U16G A57G C62G C66U,≤ 0.5
7,C5U U16G A65C,0.612
8,C5U U16G C24U,0.776
9,C5U U16G C34U A40G A43G C62A A69C,0.565
10,C5U U16G G51C A57C,≤ 0.5
11,C5U U16G G58C,0.576
12,C5U U16G U64C,0.932
13,C5U U19A,0.906
14,C5U U19A A20U G48A C60A,≤ 0.5
15,C5U U19A A40C C49G C55G A69U,≤ 0.5
16,C5U U19A G25C C29A A43U,≤ 0.5
17,C5U U19C A21U C31U A42G A43U A65C,≤ 0.5
18,C5U U19C A69G,0.706
19,C5U U19C C22U,0.721
20,C5U U19C C34U A70C,≤ 0.5
21,C5U U19G,1
22,C5U U19G A21U C29G,≤ 0.5
23,C5U U19G A21U C29G C61G,≤ 0.5
24,C5U U19G C46A C55G,≤ 0.5

row,Variant,yeast fitness
1,C5U U19G C46U A69C,≤ 0.5
2,C5U U19G C66A,0.531
3,C5U U19G G23A,≤ 0.5
4,C5U U19G G23A C46A,≤ 0.5
5,C5U U19G G67A,0.649
6,C5U U26A A43U,0.715
7,C5U U26A A65G,0.739
8,C5U U26A A65U G68U,0.548
9,C5U U26A A69C,0.78
10,C5U U26A C33G C46U C55G C66A,0.539
11,C5U U26A C55G,≤ 0.5
12,C5U U26A C60G A70G,≤ 0.5
13,C5U U26A C66U,0.792
14,C5U U26A G68C,0.663
15,C5U U26A U54C,0.644
16,C5U U26A U59C,0.722
17,C5U U26C A70U,0.723
18,C5U U26C G50C G51C G56C G67A,≤ 0.5
19,C5U U26G A43C C62G G63A C66G A69G,0.549
20,C5U U26G C49G,≤ 0.5
21,C5U U28A,0.864
22,C5U U28A C34U C61U,≤ 0.5
23,C5U U28A C62G,≤ 0.5
24,C5U U28A G41A,0.534

row,Variant,yeast fitness
1,C5U U28A G41A A70U,≤ 0.5
2,C5U U28A G41A C66U,0.542
3,C5U U28A G41A U54C,≤ 0.5
4,C5U U28A G67A,0.545
5,C5U U28A U35C U59A,≤ 0.5
6,C5U U28C,0.976
7,C5U U28C C29G C49U,≤ 0.5
8,C5U U28C C33G G38A U64G,≤ 0.5
9,C5U U28G,0.71
10,C5U U28G A42C,≤ 0.5
11,C5U U28G A45C,0.592
12,C5U U28G A45C C66U,0.599
13,C5U U28G C49A,≤ 0.5
14,C5U U32A,0.789
15,C5U U32A G50A,0.581
16,C5U U32C A37C C60U G67A,0.572
17,C5U U32C A45C,0.733
18,C5U U32C A45G C46A,0.602
19,C5U U32C C49U A57C,≤ 0.5
20,C5U U32C C55U,0.564
21,C5U U32C G39A,0.584
22,C5U U32G,0.669
23,C5U U32G C33G C55U,0.621
24,C5U U35A,0.615

row,Variant,yeast fitness
1,C5U U35C A36U G38A C46A U54C,0.556
2,C5U U35C A36U G38A C46A U54C G68C,≤ 0.5
3,C5U U35C A43U A70G,≤ 0.5
4,C5U U35C A45C,0.743
5,C5U U35C A45U C61G,≤ 0.5
6,C5U U35C U54C C55A,≤ 0.5
7,C5U U35G,0.592
8,C5U U47A C49U A69U,≤ 0.5
9,C5U U47C A57C,≤ 0.5
10,C5U U47C A57U G67C,≤ 0.5
11,C5U U47C U54C C55G,≤ 0.5
12,C5U U47G,0.615
13,C5U U53A,0.604
14,C5U U53C,0.747
15,C5U U54A,0.699
16,C5U U54A A69U,≤ 0.5
17,C5U U54C,0.805
18,C5U U54G,0.647
19,C5U U59A,0.886
20,C5U U59C,0.946
21,C5U U59G C61G,0.606
22,C5U U64A,0.933
23,C5U U64C,0.932
24,C5U U64G,0.853

row,Variant,yeast fitness
1,G6A A14C A20G A42U G56A G63C,≤ 0.5
2,G6A A14C A37U A57C G67U,≤ 0.5
3,G6A A14C A37U U54A,≤ 0.5
4,G6A A14C A40U A43G G48A,0.607
5,G6A A14C A42U C62A C66U,≤ 0.5
6,G6A A14C C24U,0.597
7,G6A A14C C24U G50A A57U A70U,0.745
8,G6A A14G,0.844
9,G6A A14G A15G A20C U64A G67A,≤ 0.5
10,G6A A14G A36G A45U,0.574
11,G6A A14G C22G,≤ 0.5
12,G6A A14G C33A,≤ 0.5
13,G6A A14G C46G C62G,≤ 0.5
14,G6A A14G G17C,≤ 0.5
15,G6A A14G G18A A42C,0.618
16,G6A A14G G48C,≤ 0.5
17,G6A A14U A21U G25C C60U C61A C62G,≤ 0.5
18,G6A A14U C29A C49A,≤ 0.5
19,G6A A14U C30U A69U,≤ 0.5
20,G6A A14U C33G,≤ 0.5
21,G6A A14U C55U C61A,≤ 0.5
22,G6A A14U C61A,≤ 0.5
23,G6A A14U C66U,≤ 0.5
